We go through 8 molecules from ChEMBL document CHEMBL4364290, “Light-controlled inhibition of BRAFV600E kinase” (Eur J Med Chem, 2019).

Some results are limits rather than exact numbers.

Test system in one series: not listed separately
Put plainly: Stability of the compound in DMSO-D6 at 2 mg/ml by 1H-19F NMR analysis. The series is classed as physicochemical. The following applies: read-out: Stability.
As to `COc1ccc(/N=N/c2ccc(F)c(C(=O)Nc3cnc4[nH]nc(OC)c4c3)c2F)cc1`, the remaining at 2 mg/ml is above 95%.

On to `COc1n[nH]c2ncc(NC(=O)c3c(F)ccc(/N=N/c4ccccc4F)c3F)cc12`, for which the remaining at 2 mg/ml was above 95%.

With `COc1n[nH]c2ncc(NC(=O)c3c(F)ccc(/N=N/c4ccc(C)cc4)c3F)cc12`, the remaining at 2 mg/ml was above 95%.

In the case of `COc1n[nH]c2ncc(NC(=O)c3c(F)ccc(/N=N/c4ccc(F)cc4)c3F)cc12`, the remaining at 2 mg/ml was above 95%.

Regarding `COc1ccc(/N=N/c2cccc(C(=O)Nc3cnc4[nH]nc(OC)c4c3)c2)cc1`, the remaining at 2 mg/ml was above 95%.

Take `COc1ccccc1/N=N/c1ccc(F)c(C(=O)Nc2cnc3[nH]nc(OC)c3c2)c1F`: the remaining at 2 mg/ml was above 95%.

For the molecule `COc1n[nH]c2ncc(NC(=O)c3c(F)ccc(/N=N/c4ccccc4C)c3F)cc12`, the remaining at 2 mg/ml was above 95%.

Test system in a further series: not listed separately
Put plainly: Drug isomerization in DMSO-d6 irradiated at 365 nm assessed as cis isomer level at PSS at 2 mg/ml measured after 40 mins under room temperature by 1H and 19F-NMR spectroscopic analysis.
Conditions: not given
For the molecule `COc1n[nH]c2ncc(NC(=O)c3c(F)ccc(/N=N/c4ccccc4F)c3F)cc12`, the Drug metabolism was determined as 68%.

Test system in another series: not listed separately
Put plainly: Drug isomerization in DMSO-d6 irradiated at 365 nm assessed as cis isomer level at PSS at 2 mg/ml measured after 30 mins under room temperature by 1H and 19F-NMR spectroscopic analysis.
Conditions: not given
Turning to `COc1ccc(/N=N/c2ccc(F)c(C(=O)Nc3cnc4[nH]nc(OC)c4c3)c2F)cc1`, the Drug metabolism was found to be 60%.

Test system in another series: not listed separately
Put plainly: Drug isomerization in DMSO-d6 assessed as cis isomer level at PSS at 2 mg/ml irradiated at 365 nm light measured immediately by 1H-NMR spectroscopic analysis.
Conditions: not given
With `COc1ccc(/N=N/c2ccc(F)c(C(=O)Nc3cnc4[nH]nc(OC)c4c3)c2F)cc1`, the Drug metabolism came out at 96%.

Take `COc1n[nH]c2ncc(NC(=O)c3c(F)ccc(/N=N/c4ccccc4F)c3F)cc12`: the Drug metabolism was 71%.

For `COc1n[nH]c2ncc(NC(=O)c3c(F)ccc(/N=N/c4ccc(C)cc4)c3F)cc12`, the Drug metabolism is 84%.

On to `COc1n[nH]c2ncc(NC(=O)c3c(F)ccc(/N=N/c4ccc(F)cc4)c3F)cc12`, for which the Drug metabolism turned out to be 62%.

`COc1ccc(/N=N/c2cccc(C(=O)Nc3cnc4[nH]nc(OC)c4c3)c2)cc1`: the Drug metabolism came to 73%.

For `COc1ccccc1/N=N/c1ccc(F)c(C(=O)Nc2cnc3[nH]nc(OC)c3c2)c1F`, the Drug metabolism was found to be 88%.

With `COc1n[nH]c2ncc(NC(=O)c3c(F)ccc(/N=N/c4ccccc4C)c3F)cc12`, the Drug metabolism worked out at 77%.

For the next series, the target named is T1, Serine/threonine-protein kinase B-raf (Homo sapiens, UniProt P15056, V600E). Put plainly: Inhibition of human recombinant N-terminal GST/His6-tagged BRAF V600E mutant (Q417 to H766 residues) expressed in Sf9 insect cells using MEK1 as substrate measured after 1 hr using preheated compound at 60 degC for 30 mins by Western blot analysis.
T1 sequence (P15056 2-766 V600E limits assumed): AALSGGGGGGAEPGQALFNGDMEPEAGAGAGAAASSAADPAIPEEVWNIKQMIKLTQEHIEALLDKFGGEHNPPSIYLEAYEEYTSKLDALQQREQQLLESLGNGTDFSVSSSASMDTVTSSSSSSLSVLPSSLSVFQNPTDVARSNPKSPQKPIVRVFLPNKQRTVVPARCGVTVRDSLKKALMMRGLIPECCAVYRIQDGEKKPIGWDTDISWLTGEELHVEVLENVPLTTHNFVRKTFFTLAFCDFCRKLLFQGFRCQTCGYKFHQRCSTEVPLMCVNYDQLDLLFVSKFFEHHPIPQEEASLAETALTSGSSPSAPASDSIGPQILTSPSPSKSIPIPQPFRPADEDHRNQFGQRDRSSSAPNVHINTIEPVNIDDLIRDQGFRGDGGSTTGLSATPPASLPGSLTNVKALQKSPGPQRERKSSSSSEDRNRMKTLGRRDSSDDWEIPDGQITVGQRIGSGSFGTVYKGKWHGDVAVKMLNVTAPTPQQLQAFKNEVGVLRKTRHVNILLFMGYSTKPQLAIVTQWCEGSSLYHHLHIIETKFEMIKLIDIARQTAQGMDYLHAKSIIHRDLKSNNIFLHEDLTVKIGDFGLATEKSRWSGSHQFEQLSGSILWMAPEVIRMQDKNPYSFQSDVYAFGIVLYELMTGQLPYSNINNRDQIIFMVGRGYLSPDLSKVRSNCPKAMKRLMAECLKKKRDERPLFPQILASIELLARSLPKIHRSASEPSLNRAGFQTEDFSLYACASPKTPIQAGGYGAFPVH
Conditions: not given
By IC50 is commonly meant the concentration that gives 50% inhibition. For the molecule `COc1ccc(/N=N/c2ccc(F)c(C(=O)Nc3cnc4[nH]nc(OC)c4c3)c2F)cc1`, the IC50 came to 0.092 µM.

Turning to `COc1n[nH]c2ncc(NC(=O)c3c(F)ccc(/N=N/c4ccccc4F)c3F)cc12`, the concentration for half-maximal inhibition (IC50) worked out at 0.32 µM.

With `COc1n[nH]c2ncc(NC(=O)c3c(F)ccc(/N=N/c4ccc(C)cc4)c3F)cc12`, the 50% inhibitory concentration (IC50) came out at 0.032 µM.

For the molecule `COc1n[nH]c2ncc(NC(=O)c3c(F)ccc(/N=N/c4ccc(F)cc4)c3F)cc12`, the IC50 was found to be 2.6 µM.

Turning to `COc1ccc(/N=N/c2cccc(C(=O)Nc3cnc4[nH]nc(OC)c4c3)c2)cc1`, the IC50 turned out to be 0.1 µM.

Regarding `COc1ccccc1/N=N/c1ccc(F)c(C(=O)Nc2cnc3[nH]nc(OC)c3c2)c1F`, the IC50 was 0.3 µM.

On to `COc1n[nH]c2ncc(NC(=O)c3c(F)ccc(/N=N/c4ccccc4C)c3F)cc12`, for which the IC50 was determined as 1.7 µM.

Test system in the next series: not listed separately
Put plainly: Drug isomerization in DMSO-d6 irradiated at 365 nm assessed as rate of thermal relaxation measured as cis isomer level at PSS at 2 mg/ml measured after 2.5 hrs storage in dark at room temperature by 1H-NMR spectroscopic analysis.
Conditions: not given
Consider `COc1n[nH]c2ncc(NC(=O)c3c(F)ccc(/N=N\c4ccccc4F)c3F)cc12`, for which the Drug metabolism amounted to 50%.

Test system in the next series: not listed separately
Put plainly: Drug isomerization in DMSO-d6 irradiated at 365 nm assessed as cis isomer level at PSS at 2 mg/ml measured after 70 mins under room temperature by 1H and 19F-NMR spectroscopic analysis.
Conditions: not given
Take `COc1n[nH]c2ncc(NC(=O)c3c(F)ccc(/N=N/c4ccccc4F)c3F)cc12`: the Drug metabolism was 71%.

As to `COc1n[nH]c2ncc(NC(=O)c3c(F)ccc(/N=N/c4ccc(C)cc4)c3F)cc12`, the Drug metabolism was determined as 80%.

A further series addresses T1, Serine/threonine-protein kinase B-raf. Put plainly: Inhibition of human recombinant N-terminal GST/His6-tagged BRAF V600E mutant (Q417 to H766 residues) expressed in Sf9 insect cells using MEK1 as substrate measured after 1 hr using light irradiated compound at 365 nm for 45 mins by Western blot analysis.
Conditions: not given
A general note: Immunoblotting shows a protein as a band on a membrane.
As for `COc1n[nH]c2ncc(NC(=O)c3c(F)ccc(/N=N\c4ccccc4F)c3F)cc12`, the IC50 was 0.66 µM.

Test system in a further series: not listed separately
Put plainly: Drug isomerization in DMSO-d6 irradiated at 365 nm assessed as cis isomer level at PSS at 2 mg/ml measured after 60 mins under room temperature by 1H and 19F-NMR spectroscopic analysis.
Conditions: not given
As to `COc1ccc(/N=N/c2ccc(F)c(C(=O)Nc3cnc4[nH]nc(OC)c4c3)c2F)cc1`, the Drug metabolism was 83%.

As to `COc1ccc(/N=N/c2cccc(C(=O)Nc3cnc4[nH]nc(OC)c4c3)c2)cc1`, the Drug metabolism is 92%.

As to `COc1ccccc1/N=N/c1ccc(F)c(C(=O)Nc2cnc3[nH]nc(OC)c3c2)c1F`, the Drug metabolism amounted to 88%.

Test system in the next series: not listed separately
Put plainly: Drug isomerization in DMSO-d6 irradiated at 365 nm assessed as cis isomer level at PSS at 2 mg/ml measured after 100 mins under room temperature by 1H and 19F-NMR spectroscopic analysis.
Conditions: not given
Consider `COc1n[nH]c2ncc(NC(=O)c3c(F)ccc(/N=N/c4ccc(C)cc4)c3F)cc12`, for which the Drug metabolism turned out to be 84%.

Test system in another series: not listed separately
Put plainly: Drug isomerization in DMSO-d6 irradiated at 365 nm assessed as cis isomer level at PSS at 2 mg/ml measured after 90 mins under room temperature by 1H and 19F-NMR spectroscopic analysis.
Conditions: not given
For the molecule `COc1ccc(/N=N/c2ccc(F)c(C(=O)Nc3cnc4[nH]nc(OC)c4c3)c2F)cc1`, the Drug metabolism stood at 92%.

For `COc1n[nH]c2ncc(NC(=O)c3c(F)ccc(/N=N/c4ccc(F)cc4)c3F)cc12`, the Drug metabolism was 58%.

On to `COc1ccc(/N=N/c2cccc(C(=O)Nc3cnc4[nH]nc(OC)c4c3)c2)cc1`, for which the Drug metabolism is 94%.

Turning to `COc1ccccc1/N=N/c1ccc(F)c(C(=O)Nc2cnc3[nH]nc(OC)c3c2)c1F`, the Drug metabolism amounted to 88%.

Test system in the next series: not listed separately
Put plainly: Drug isomerization in DMSO-d6 irradiated at 365 nm assessed as cis isomer level at PSS at 2 mg/ml measured after 75 mins under room temperature by 1H and 19F-NMR spectroscopic analysis.
Conditions: not given
As for `COc1n[nH]c2ncc(NC(=O)c3c(F)ccc(/N=N/c4ccccc4C)c3F)cc12`, the Drug metabolism came out at 60%.

Test system in the next series: not listed separately
Put plainly: Drug re-isomerization in DMSO-d6 assessed as cis isomer level at PSS at 2 mg/ml measured after 20 hrs under dark condition at room temperature using irradiated compound by 1H-NMR spectroscopic analysis.
Conditions: not given
For `COc1n[nH]c2ncc(NC(=O)c3c(F)ccc(/N=N\c4ccccc4F)c3F)cc12`, the Drug metabolism was 51%.

Test system in another series: not listed separately
Put plainly: Half life of the compound in pH 7.5 tris HCl buffer/acetonitrile at 2 mg/ml measured at room temperature under 365 nm light irradiation using trans-isomer form of compound by 1H-19F NMR spectroscopic analysis.
Conditions: not given
Summed up:
(§1)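 Cis isomer generated by 365 nm irradiation to PSS; half-life of thermal cis-to-trans relaxation followed at room temperature in DMSO, in BRAF assay buffer, or in 1:1 BRAF assay buffer/acetonitrile where solubility required.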
For `COc1n[nH]c2ncc(NC(=O)c3c(F)ccc(/N=N\c4ccccc4F)c3F)cc12`, the T1/2 was found to be 5 h.

Test system in another series: not listed separately
Put plainly: Drug isomerization in DMSO-d6 irradiated at 365 nm assessed as cis isomer level at PSS at 2 mg/ml measured after 120 mins under room temperature by 1H and 19F-NMR spectroscopic analysis.
Conditions: not given
For `COc1n[nH]c2ncc(NC(=O)c3c(F)ccc(/N=N/c4ccc(F)cc4)c3F)cc12`, the Drug metabolism is 62%.

Test system in another series: not listed separately
Put plainly: Drug isomerization in DMSO-d6 irradiated at 365 nm assessed as cis isomer level at PSS at 2 mg/ml measured after 135 mins under room temperature by 1H and 19F-NMR spectroscopic analysis.
Conditions: not given
With `COc1n[nH]c2ncc(NC(=O)c3c(F)ccc(/N=N/c4ccccc4C)c3F)cc12`, the Drug metabolism came out at 77%.

Test system in a further series: not listed separately
Put plainly: Half life of the compound in DMSO-d6 at 2 mg/ml measured at room temperature under 365 nm light irradiation using trans-isomer form of compound by 1H-19F NMR spectroscopic analysis.
Conditions: not given
Summed up: as §1
Turning to `COc1n[nH]c2ncc(NC(=O)c3c(F)ccc(/N=N\c4ccccc4F)c3F)cc12`, the T1/2 was above 20 h.

Test system in a further series: not listed separately
Put plainly: Absorption property of the compound in pH 7.5 tris HCl buffer assessed as maximum absorption wavelength. The series is classed as physicochemical.
Conditions: not given
The method, boiled down: (§2)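 λmax of the trans isomer recorded in DMSO and in BRAF assay buffer.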
Take `COc1ccc(/N=N/c2ccc(F)c(C(=O)Nc3cnc4[nH]nc(OC)c4c3)c2F)cc1`: the Activity worked out at 341 nm.

As to `COc1n[nH]c2ncc(NC(=O)c3c(F)ccc(/N=N/c4ccccc4F)c3F)cc12`, the Activity is 331 nm.

In the case of `COc1n[nH]c2ncc(NC(=O)c3c(F)ccc(/N=N/c4ccc(C)cc4)c3F)cc12`, the Activity is 338 nm.

For the molecule `COc1n[nH]c2ncc(NC(=O)c3c(F)ccc(/N=N/c4ccc(F)cc4)c3F)cc12`, the Activity came to 338 nm.

`COc1ccc(/N=N/c2cccc(C(=O)Nc3cnc4[nH]nc(OC)c4c3)c2)cc1`: the Activity is on record as 345 nm.

For `COc1ccccc1/N=N/c1ccc(F)c(C(=O)Nc2cnc3[nH]nc(OC)c3c2)c1F`, the Activity was determined as 327 nm.

For `COc1n[nH]c2ncc(NC(=O)c3c(F)ccc(/N=N/c4ccccc4C)c3F)cc12`, the Activity is 334 nm.

Test system in the next series: not listed separately
Put plainly: Absorption property of the compound in DMSO assessed as maximum absorption wavelength. Format: physicochemical.
Conditions: not given
The method, boiled down:
as §2
Take `COc1ccc(/N=N/c2ccc(F)c(C(=O)Nc3cnc4[nH]nc(OC)c4c3)c2F)cc1`: the Activity is reported as 357 nm.

Take `COc1n[nH]c2ncc(NC(=O)c3c(F)ccc(/N=N/c4ccccc4F)c3F)cc12`: the Activity turned out to be 336 nm.

For `COc1n[nH]c2ncc(NC(=O)c3c(F)ccc(/N=N/c4ccc(C)cc4)c3F)cc12`, the Activity is 340 nm.

Turning to `COc1n[nH]c2ncc(NC(=O)c3c(F)ccc(/N=N/c4ccc(F)cc4)c3F)cc12`, the Activity amounted to 335 nm.

As for `COc1ccc(/N=N/c2cccc(C(=O)Nc3cnc4[nH]nc(OC)c4c3)c2)cc1`, the Activity is 352 nm.

Turning to `COc1ccccc1/N=N/c1ccc(F)c(C(=O)Nc2cnc3[nH]nc(OC)c3c2)c1F`, the Activity is reported as 334 nm.

`COc1n[nH]c2ncc(NC(=O)c3c(F)ccc(/N=N/c4ccccc4C)c3F)cc12`: the Activity is 335 nm.
